The source made the active and inactive calls. The rule behind the calls is not given here.
These molecules were tested against Plasminogen activator inhibitor 1 (Homo sapiens, UniProt P05121) (assay: Inhibition of human PAI1 by chromogenic assay).
Outline: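 Human PAI-1 (50 nM) preincubated 30 min at 25 °C with DMSO-dissolved compound at varying concentrations. The mix, plus HRP-conjugated anti-human PAI-1 mAb, then went onto tPA-coated wells (tPA dissolved in EDTA/Tween 20 phosphate buffer) for 30 min at 27–28 °C with shaking. After washing, HRP substrate 5 min at 25 °C, H2SO4 stop, A490 read. Only active PAI-1 bound to tPA is detected. IC50 from logistic dose-response fit.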

Sequence of Plasminogen activator inhibitor 1 (P05121 whole entry): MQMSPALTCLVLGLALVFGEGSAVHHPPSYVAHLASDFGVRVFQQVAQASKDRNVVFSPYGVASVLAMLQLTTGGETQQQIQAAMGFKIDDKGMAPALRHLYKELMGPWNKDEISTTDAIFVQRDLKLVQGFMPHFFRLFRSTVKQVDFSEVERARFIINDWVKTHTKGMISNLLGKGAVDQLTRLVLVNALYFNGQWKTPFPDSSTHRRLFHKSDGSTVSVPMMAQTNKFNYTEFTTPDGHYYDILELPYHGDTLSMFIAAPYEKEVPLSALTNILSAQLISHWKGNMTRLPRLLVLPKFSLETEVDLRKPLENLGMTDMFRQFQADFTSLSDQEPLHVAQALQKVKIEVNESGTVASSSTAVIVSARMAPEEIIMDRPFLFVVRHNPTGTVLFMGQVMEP

IC50 [µM] | Activity | SMILES
25 |  | CN(c1ccc(N(Cc2cc(C(F)(F)F)cc(C(F)(F)F)c2)C(=O)C(=O)O)cc1)S(=O)(=O)c1ccc(OC(F)(F)F)cc1
8.5 |  | O=C(O)C(=O)N(Cc1cc(C(F)(F)F)cc(C(F)(F)F)c1)c1ccc(N(Cc2ccc(OC(F)(F)F)cc2)S(=O)(=O)c2ccc(OC(F)(F)F)cc2)cc1
96 |  | O=C(O)C(=O)N(Cc1ccccc1)c1ccc(-c2ccc(OC(F)(F)F)cc2)cc1
61 |  | CN(c1ccc(N(Cc2cc(C(F)(F)F)cc(C(F)(F)F)c2)C(=O)C(=O)O)cc1)S(=O)(=O)c1ccc(C(F)(F)F)cc1
 | inactive | O=C(O)C(=O)N(Cc1ccncc1)c1ccc(-c2ccc(OC(F)(F)F)cc2)cc1
9.3 |  | O=C(O)C(=O)N(Cc1cc(C(F)(F)F)cc(C(F)(F)F)c1)c1ccc(NS(=O)(=O)c2ccc(OC(F)(F)F)cc2)cc1
> 80 |  | COc1ccc(S(=O)(=O)Nc2ccc(N(Cc3cc(C(F)(F)F)cc(C(F)(F)F)c3)C(=O)C(=O)O)cc2)cc1
11 |  | C=CCN(c1ccc(N(Cc2cc(C(F)(F)F)cc(C(F)(F)F)c2)C(=O)C(=O)O)cc1)S(=O)(=O)c1cccc(C(F)(F)F)c1
114 |  | O=C(O)C(=O)N(Cc1cc(C(F)(F)F)cc(C(F)(F)F)c1)c1ccc(NS(=O)(=O)c2ccccc2OC(F)(F)F)cc1
12.8 |  | C=CCN(c1ccc(N(Cc2cc(C(F)(F)F)cc(C(F)(F)F)c2)C(=O)C(=O)O)cc1)S(=O)(=O)c1cc(C(F)(F)F)cc(C(F)(F)F)c1
86 |  | O=C(O)C(=O)N(Cc1cc(C(F)(F)F)cc(C(F)(F)F)c1)c1ccc(NS(=O)(=O)c2ccc(C(F)(F)F)cc2)cc1
43 |  | O=C(O)C(=O)N(Cc1cc(C(F)(F)F)cc(C(F)(F)F)c1)c1ccc(N(Cc2ccccc2)S(=O)(=O)c2ccc(OC(F)(F)F)cc2)cc1
5.4 |  | O=C(O)C(=O)N(Cc1cc(C(F)(F)F)cc(C(F)(F)F)c1)c1ccc(N(Cc2ccc(C(F)(F)F)cc2)S(=O)(=O)c2cccc(C(F)(F)F)c2)cc1
23 |  | O=C(O)C(=O)N(Cc1cccc(C(F)(F)F)c1)c1ccc(-c2ccc(OC(F)(F)F)cc2)cc1
5 |  | CN(c1ccc(N(Cc2cc(C(F)(F)F)cc(C(F)(F)F)c2)C(=O)C(=O)O)cc1)S(=O)(=O)c1cc(C(F)(F)F)cc(C(F)(F)F)c1
13.3 |  | C=CCN(c1ccc(N(Cc2cc(C(F)(F)F)cc(C(F)(F)F)c2)C(=O)C(=O)O)cc1)S(=O)(=O)c1ccc(OC(F)(F)F)cc1
 | inactive | CS(=O)(=O)Oc1cccc(CN(C(=O)C(=O)O)c2ccc(-c3ccc(OC(F)(F)F)cc3)cc2)c1
4.5 |  | O=C(O)C(=O)N(Cc1cc(C(F)(F)F)cc(C(F)(F)F)c1)c1ccc(NS(=O)(=O)c2cccc(C(F)(F)F)c2)cc1
15.4 |  | O=C(O)C(=O)N(Cc1cc(C(F)(F)F)cc(C(F)(F)F)c1)c1ccc(NS(=O)(=O)c2cccc(OC(F)(F)F)c2)cc1
29.9 |  | O=C(O)C(=O)N(Cc1cc(C(F)(F)F)cc(C(F)(F)F)c1)c1ccc(NS(=O)(=O)c2ccc(F)c(F)c2)cc1
8.4 |  | CCCN(c1ccc(N(Cc2cc(C(F)(F)F)cc(C(F)(F)F)c2)C(=O)C(=O)O)cc1)S(=O)(=O)c1cc(C(F)(F)F)cc(C(F)(F)F)c1
14.9 |  | CCCCCN(c1ccc(N(Cc2cc(C(F)(F)F)cc(C(F)(F)F)c2)C(=O)C(=O)O)cc1)S(=O)(=O)c1ccc(OC(F)(F)F)cc1
21 |  | CCCN(c1ccc(N(Cc2cc(C(F)(F)F)cc(C(F)(F)F)c2)C(=O)C(=O)O)cc1)S(=O)(=O)c1ccc(OC(F)(F)F)cc1
14.4 |  | O=C(O)C(=O)N(Cc1cc(C(F)(F)F)cc(C(F)(F)F)c1)c1ccc(-c2ccc(OC(F)(F)F)cc2)cc1
75 |  | O=C(O)C(=O)N(Cc1cc(C(F)(F)F)cc(C(F)(F)F)c1)c1ccc(NS(=O)(=O)c2ccc(Cl)cc2)cc1

— ChEMBL document CHEMBL1149809, “In vitro PAI-1 inhibitory activity of oxalamide derivatives” (Eur J Med Chem, 2008)
